Reference: ChEMBL document CHEMBL1131035, “Tripeptide aldehyde inhibitors of human rhinovirus 3C protease: design, synthesis, biological evaluation, and cocrystal structure solution of P1 glutamine isosteric replacements” (J Med Chem, 1998)
Where a name gives a salt, the structure may show the parent alone. Starred links: 1 amine or outer side, 2 acyl side, 3 side chain; linkers in the order of their positions; H or OH if unused. Non-standard residues stand in square brackets, D forms with d. Residues, ends and D or L forms follow the SMILES beside them. Groups on a side chain read outwards from the residue. *: point of attachment. Met(O) = CS(=O)CC[C@H](N)C(=O)O; Isobutyryl = CC(C)C(=O)*; Cbz = O=C(OCc1ccccc1)*; Dap = NC[C@H](N)C(=O)O; Boc = CC(C)(C)OC(=O)*; CO = O=C([*:1])[*:2]; Propionyl = CCC(=O)*; Tfa = O=C(C(F)(F)F)*; Bz = O=C(c1ccccc1)*; Ms = CS(=O)(=O)*; Moc = COC(=O)*; For = O=C*

Columns and labels:
[1] = Toxic concentration on HRV-14 infected H1- HeLa cells by protection assay.; assay type: toxicity, cell-based; details: human, H1-HeLa cells infected with HRV-14; read-out: TC50 (the source's name)
Summary of the method: (§1)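 Cell protection assay in H1-HeLa cells infected with the named HRV serotype, using virus stocks propagated in H1-HeLa cells. Values reported are the 50% effective concentration (EC50), the 50% toxic concentration (TC50) and the therapeutic index (TI).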

Human rhinovirus sp. = experiment: Effective concentration in HRV-14 infected H1- HeLa cells by protection assay.; assay type: functional, organism-based; summary of the method: as §1
[2] = target: T1, Human rhinovirus A protease (Human rhinovirus sp., UniProt Q4U254); experiment: Binding affinity against HRV-14 3C protease.
T1 sequence (Q4U254 whole entry): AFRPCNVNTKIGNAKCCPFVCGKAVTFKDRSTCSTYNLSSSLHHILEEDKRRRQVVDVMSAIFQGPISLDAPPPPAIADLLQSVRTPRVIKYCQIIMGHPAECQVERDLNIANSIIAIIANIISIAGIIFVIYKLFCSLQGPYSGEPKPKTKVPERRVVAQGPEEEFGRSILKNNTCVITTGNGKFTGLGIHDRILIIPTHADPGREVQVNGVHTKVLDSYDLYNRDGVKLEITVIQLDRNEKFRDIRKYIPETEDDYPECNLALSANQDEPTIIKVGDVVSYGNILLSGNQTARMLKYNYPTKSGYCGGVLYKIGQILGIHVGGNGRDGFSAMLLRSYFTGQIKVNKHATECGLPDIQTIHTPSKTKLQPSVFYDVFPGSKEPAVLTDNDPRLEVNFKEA
Summary of the method: (§2)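 Recombinant 3C protease of the named HRV serotype, expressed and purified. Ki was determined by a continuous fluorescence resonance energy transfer cleavage assay, with 5 mM dithiothreitol included in the assay. Reported standard deviation ±10%.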

[3] = Therapeutic Index against HRV-14 virus infection; assay type: organism-based; details: rhinovirus b14, H1-HeLa cells; read-out: TI; summary of the method: as §1
HeLa [4] = experiment: Effective concentration was measured on HRV-89 infected H1- HeLa cells by protection assay.; assay type: functional, cell-based; details: Homo sapiens; summary of the method: as §1
HeLa [5] = experiment: Effective concentration was measured on HRV-16 infected H1- HeLa cells by protection assay.; assay type: functional, cell-based; details: Homo sapiens; summary of the method: as §1
[6] = target: T1, Human rhinovirus A protease; experiment: Binding affinity was measured against HRV-16 3C protease; summary of the method: as §2
[7] = Toxic concentration was measured on HRV-2 infected H1- HeLa cells by protection assay.; assay type: ADME, cell-based; details: human, H1-HeLa cells infected with HRV-2; read-out: TC50 (the source's name); summary of the method: as §1
[8] = Toxic concentration was measured on HRV-89 infected H1- HeLa cells by protection assay.; assay type: ADME, cell-based; details: human, H1-HeLa cells infected with HRV-89; read-out: TC50 (the source's name); summary of the method: as §1
[9] = target: T1, Human rhinovirus A protease; experiment: Binding affinity was measured against HRV-2 3C protease; summary of the method: as §2
HeLa [10] = experiment: Effective concentration was measured on HRV-2 infected H1- HeLa cells by protection assay.; assay type: functional, cell-based; details: Homo sapiens; summary of the method: as §1
[11] = target: T1, Human rhinovirus A protease; experiment: Binding affinity was measured against HRV-89 3C protease; summary of the method: as §2
[12] = Toxic concentration was measured on HRV-16 infected H1- HeLa cells by protection assay.; assay type: ADME, cell-based; details: human, H1-HeLa cells infected with HRV-16; read-out: TC50 (the source's name); summary of the method: as §1

CC(=O)N(C)C[C@@H](C=O)NC(=O)[C@H](Cc1ccccc1)NC(=O)[C@H](CC(C)C)NC(=O)OCc1ccccc1
CC50 [1]: 100000 nM
EC50 (Human rhinovirus sp.): 5200 nM
Ki [2]: 469 nM
selectivity ratio [3]: 19

CC(C)C[C@H](NC(=O)OCc1ccccc1)C(=O)N[C@@H](Cc1ccccc1)C(=O)N[C@H](C=O)CCC(N)=O (Cbz-Leu-Phe-Gln-aldehyde)
CC50 [1]: 398000 nM
EC50 (Human rhinovirus sp.): 66000 nM
Ki [2]: 3600 nM
selectivity ratio [3]: 6

CC(C)C[C@H](NC(=O)OCc1ccccc1)C(=O)N[C@@H](Cc1ccccc1)C(=O)N[C@H](C=O)CCC(=O)NC(c1ccccc1)(c1ccccc1)c1ccccc1
CC50 [1]: 15800 nM
EC50 (Human rhinovirus sp.): > 15800 nM
Ki [2]: 40 nM

CC(=O)NC[C@@H](C=O)NC(=O)[C@H](Cc1ccccc1)NC(=O)[C@H](CC(C)C)NC(=O)OCc1ccccc1 (Cbz-Leu-Phe-[Dap](Ac)-aldehyde)
EC50 (HeLa [4]): 2200 nM
CC50 [1]: 316000 nM
EC50 (HeLa [5]): 2100 nM
EC50 (Human rhinovirus sp.): 2400 nM
Ki [6]: 69 nM
CC50 [7]: > 100000 nM
Ki [2]: 6 nM
CC50 [8]: > 100000 nM
Ki [9]: 160 nM
EC50 (HeLa [10]): 3100 nM
Ki [11]: 36 nM
selectivity ratio [3]: 132
CC50 [12]: > 100000 nM

CC(C)C[C@H](NC(=O)OCc1ccccc1)C(=O)N[C@@H](Cc1ccccc1)C(=O)N[C@H](C=O)CNC(=O)c1ccccc1 (Cbz-Leu-Phe-[Dap](Bz)-aldehyde)
CC50 [1]: 51200 nM
EC50 (Human rhinovirus sp.): 1000 nM
Ki [2]: 12 nM
selectivity ratio [3]: 51

CC(C)C[C@H](NC(=O)OCc1ccccc1)C(=O)N[C@@H](Cc1ccccc1)C(=O)N[C@H](C=O)CCC(=O)N(C)C (Cbz-Leu-Phe-Glu(NMe2)-aldehyde)
CC50 [1]: 63000 nM
EC50 (Human rhinovirus sp.): 1300 nM
Ki [2]: 5 nM
selectivity ratio [3]: 48

CC(C)C[C@H](NC(=O)OCc1ccccc1)C(=O)N[C@@H](Cc1ccccc1)C(=O)N[C@H](C=O)CC[S+](C)[O-] (stereo partly drawn) (Cbz-Leu-Phe-[Met(O)]-aldehyde)
CC50 [1]: > 100000 nM
EC50 (Human rhinovirus sp.): 4500 nM
Ki [2]: 5 nM
selectivity ratio [3]: > 22

CC(C)C[C@H](NC(=O)OCc1ccccc1)C(=O)N[C@@H](Cc1ccccc1)C(=O)N[C@H](C=O)CCC#N
CC50 [1]: 31000 nM
EC50 (Human rhinovirus sp.): 8000 nM
Ki [2]: 190 nM
selectivity ratio [3]: 4

CC(C)C[C@H](NC(=O)OCc1ccccc1)C(=O)N[C@@H](Cc1ccccc1)C(=O)N[C@H](C=O)CNS(C)(=O)=O (Cbz-Leu-Phe-[Dap](Ms)-aldehyde)
CC50 [1]: 63000 nM
EC50 (Human rhinovirus sp.): 20000 nM
Ki [2]: 640 nM
selectivity ratio [3]: 3

CC(C)C[C@H](NC(=O)OCc1ccccc1)C(=O)N[C@@H](Cc1ccccc1)C(=O)N[C@H](C=O)CNC(=O)C(F)(F)F (Cbz-Leu-Phe-[Dap](Tfa)-aldehyde)
CC50 [1]: 25000 nM
EC50 (Human rhinovirus sp.): 1800 nM
Ki [2]: 146 nM
selectivity ratio [3]: 14

CC(C)C[C@H](NC(=O)OCc1ccccc1)C(=O)N[C@@H](Cc1ccccc1)C(=O)N[C@H](C=O)CNC(=O)N(C)C (Cbz-Leu-Phe-[Dap]([CO-NMe2])-aldehyde)
CC50 [1]: 99000 nM
EC50 (Human rhinovirus sp.): 2100 nM
Ki [2]: 10 nM
selectivity ratio [3]: 47

CC(C)C[C@H](NC(=O)OCc1ccccc1)C(=O)N[C@@H](Cc1ccccc1)C(=O)N[C@H](C=O)CNC=O (Cbz-Leu-Phe-[Dap](For)-aldehyde)
CC50 [1]: 206000 nM
EC50 (Human rhinovirus sp.): 1600 nM
Ki [2]: 73 nM
selectivity ratio [3]: 129

CC(C)C[C@H](NC(=O)OCc1ccccc1)C(=O)N[C@@H](Cc1ccccc1)C(=O)N[C@H](C=O)CN1CCCC1=O
CC50 [1]: > 100000 nM
EC50 (Human rhinovirus sp.): 4000 nM
Ki [2]: 52 nM
selectivity ratio [3]: > 25

CC(C)C[C@H](NC(=O)OCc1ccccc1)C(=O)N[C@@H](Cc1ccccc1)C(=O)N[C@H](C=O)CNC(=O)C(C)C (Cbz-Leu-Phe-[Dap](Isobutyryl)-aldehyde)
CC50 [1]: 18000 nM
EC50 (Human rhinovirus sp.): 4000 nM
Ki [2]: 18 nM
selectivity ratio [3]: 5

CCC(=O)NC[C@@H](C=O)NC(=O)[C@H](Cc1ccccc1)NC(=O)[C@H](CC(C)C)NC(=O)OCc1ccccc1 (Cbz-Leu-Phe-[Dap](Propionyl)-aldehyde)
CC50 [1]: > 100000 nM
EC50 (Human rhinovirus sp.): 1300 nM
Ki [2]: 7 nM
selectivity ratio [3]: > 77

COC(=O)NC[C@@H](C=O)NC(=O)[C@H](Cc1ccccc1)NC(=O)[C@H](CC(C)C)NC(=O)OCc1ccccc1 (Cbz-Leu-Phe-[Dap](Moc)-aldehyde)
CC50 [1]: 56200 nM
EC50 (Human rhinovirus sp.): 5000 nM
Ki [2]: 132 nM
selectivity ratio [3]: 11

CC(C)C[C@H](NC(=O)OCc1ccccc1)C(=O)N[C@@H](Cc1ccccc1)C(=O)N[C@H](C=O)CNC(=O)c1ccno1
CC50 [1]: 59500 nM
EC50 (Human rhinovirus sp.): 1500 nM
Ki [2]: 5 nM
selectivity ratio [3]: 40

CC(C)C[C@H](NC(=O)OCc1ccccc1)C(=O)N[C@@H](Cc1ccccc1)C(=O)N[C@H](C=O)CNC(=O)OC(C)(C)C (Cbz-Leu-Phe-[Dap](Boc)-aldehyde)
CC50 [1]: 56200 nM
EC50 (Human rhinovirus sp.): 2000 nM
Ki [2]: 66 nM
selectivity ratio [3]: 28
